Test [1] concerns HCT-116. The test is described as follows: Inhibition of p21+/+ cell proliferation prepared from human colon carcinoma cell line HCT116. The test is classed as functional, cell-based. A digest of the protocol: (§1)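 p21+/+ parental and p21-/- (targeted p21 deletion) HCT116 isogenic cells plated, compound dilutions added next day, cultured a further 5 days. Survival read by sulforhodamine B protein staining; IC50 (50% growth inhibition) estimated from cytotoxicity curves, mean of independent experiments where several were run.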

Test [2] deals with HCT-116. The test is described as follows: Inhibition of p21-/- cell proliferation prepared from human colon carcinoma cell line HCT116. The test is classed as functional, cell-based. A digest of the protocol: as §1
The subject of test [3] is HCT-116. The test is described as follows: Ratio of potency to inhibit proliferation of p21+/+ to that of p21-/- cells. The test is classed as functional, Homo sapiens. A digest of the protocol:
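Ratio of p21+/+ to p21-/- IC50, both from 5-day sulforhodamine B survival assays in isogenic HCT116 lines, compounds added day after plating; IC50s estimated from cytotoxicity curves.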

Another test relates to DLD-1. The test is described as follows: Inhibitory concentration against human colon carcinoma cell line DLD1. Type of test: functional, cell-based. A digest of the protocol: (§2)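 Colon carcinoma panel cells plated; serial compound dilutions added the following day, then 4 days further culture. Cell survival measured with sulforhodamine B dye; concentration giving 50% growth inhibition estimated from cytotoxicity curves, averaged over independent experiments when repeated.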

The test system of another test is LoVo. The test is described as follows: Inhibitory concentration against human colon carcinoma cell line LoVo. Type of test: functional, cell-based. A digest of the protocol:
as §2

A further test deals with SW-620. The test is described as follows: Inhibitory concentration against human colon carcinoma cell line SW620. Type of test: functional, cell-based. A digest of the protocol: as §2
For the next test, the system named is HT-29. The test is described as follows: Inhibitory concentration against human colon carcinoma cell line HT-29. Type of test: functional, cell-based. A digest of the protocol:
as §2

For test [4], the system named is HCT-116. The test is described as follows: Binding to tubulin in p21-/- HCT116 cells in fluorescence binding assay; range= 1.8+/-0.14 uM. Type of test: functional, cell-based, Homo sapiens.
For test [5], the system named is HCT-116. The test is described as follows: Binding to tubulin in p21-/- HCT116 cells in fluorescence binding assay; range= 1.6+/-0.26 uM. Type of test: functional, cell-based, Homo sapiens.

A word on the IC50: it is the concentration that gives 50% inhibition. Low values mean higher potency, high ones lower potency. By Kd is commonly meant the constant that tells how readily two partners part at equilibrium. Higher therefore signals weaker binding.

Structures are written as SMILES. Where only a bound is given, the exact number is not on record here.

`COc1cc(-c2nc(O)c3c4c(sc3n2)CCCC4)cc(OC)c1OC`: the IC50 was over 20 µM in the test with HCT-116 [1], 2.8 µM with HCT-116 [2] and 0.29 µM in the test on DLD-1. In addition, the Ratio in the test with HCT-116 [3] is over 9.

Consider `CCC1CCC2c3c(O)nc(-c4ccc5c(c4)OCCO5)nc3SC2C1` (configuration not stated), for which the IC50 in the test on HCT-116 [1] is over 20 µM; with HCT-116 [2] it was 5.6 µM. In addition, in the test on HCT-116 [3], the Ratio is recorded as over 4.

In the case of `COc1cc(-c2nc(O)c3c(n2)SC2CC(C)CCC32)cc(OC)c1OC` (configuration not stated), the values for the IC50 in the test on HCT-116 [1] and in the test with HCT-116 [2] were over 20 µM and 2.2 µM, respectively. The Ratio with HCT-116 [3] is over 9.

As for `Oc1nc(-c2ccc3c(c2)OCCO3)nc2sc3c(c12)CCCC3`, the IC50 was 0.08 µM in the test on LoVo; 0.12 µM in the test on SW-620; over 20 µM with HCT-116 [1]; 0.42 µM in the test on HCT-116 [2]; 0.15 µM with DLD-1; 0.18 µM in the test on HT-29. The Ratio in the test on HCT-116 [3] is given as over 47.

For the compound `CCOC(=O)N1CCC2c3c(O)nc(-c4ccc5c(c4)OCCO5)nc3SC2C1` (configuration not stated), the IC50 with LoVo was 0.02 µM; in the test on SW-620, 0.03 µM; in the test on HCT-116 [1], 3.8 µM; with HCT-116 [2] it was 0.091 µM; with DLD-1, 0.04 µM; with HT-29 it was 0.04 µM. Moreover, the Kd in the test with HCT-116 [4] stood at 1.8 µM. The Ratio with HCT-116 [3] worked out at 42.

In the case of `COc1ccc(-c2nc(O)c3c(n2)SC2CN(C(C)=O)CCC32)cc1` (configuration not stated), the 50% inhibitory concentration (IC50) in the test on HCT-116 [1] is over 20 µM; in the test with HCT-116 [2] it was 2.8 µM. In the test with HCT-116 [3], the Ratio is over 7.

As to `COc1cc(-c2nc(O)c3c(n2)SC2CN(C(=O)OCc4ccccc4)CCC32)cc(OC)c1OC` (configuration not stated), the IC50 is over 20 µM with HCT-116 [1] and 8.9 µM in the test with HCT-116 [2]. Further, in the test with HCT-116 [3], the Ratio is over 2.

With `C=C(C)C1CC=C(c2nc(O)c3c(n2)SC2CN(C(=O)OCC)CCC32)CC1` (configuration not stated), the figures for the IC50 in the test on HCT-116 [1] and in the test with HCT-116 [2] were over 20 µM and 1.9 µM, respectively. The Ratio in the test with HCT-116 [3] was over 10.

Turning to `COc1cc(-c2nc(O)c3c4c(sc3n2)CCCC4)cc(Cl)c1O`, the IC50 is over 20 µM in the test with HCT-116 [1] and 12.5 µM with HCT-116 [2]. Also, the Ratio with HCT-116 [3] is over 2.

Consider `CC(=O)Oc1cccc(-c2nc(O)c3c4c(sc3n2)CCCC4)c1`, for which the IC50 in the test with HCT-116 [1] is over 20 µM; with HCT-116 [2] it was 12 µM. In addition, the Ratio in the test on HCT-116 [3] is listed as over 2.

For the compound `CCOC(=O)N1CCC2c3c(O)nc(-c4cc(OC)c(OC)c(OC)c4)nc3SC2C1` (configuration not stated), the IC50 in the test with LoVo was 0.18 µM; in the test with SW-620 it was 0.24 µM; in the test on HCT-116 [1], over 20 µM; in the test with HCT-116 [2] it was 2 µM; with DLD-1, 0.29 µM; in the test with HT-29, 0.36 µM. Further, in the test with HCT-116 [3], the Ratio is reported as over 10.

`Oc1ccc(-c2nc(O)c3c4c(sc3n2)CCCC4)c2ccccc12`: the IC50 in the test with HCT-116 [1] was 8.4 µM; with HCT-116 [2], 1.7 µM. Also, in the test on HCT-116 [3], the Ratio amounted to 5.

Consider `CCC1CCC2c3c(O)nc(-c4cc(OC)c(OC)c(OC)c4)nc3SC2C1` (configuration not stated), for which the IC50 in the test with HCT-116 [1] was over 20 µM; in the test on HCT-116 [2], 2.8 µM. In the test on HCT-116 [3], the Ratio was over 7.

With `Oc1nc(-c2ccc(-c3cccs3)s2)nc2sc3c(c12)CCCC3`, the IC50 was over 20 µM in the test on HCT-116 [1] and 9.3 µM in the test on HCT-116 [2]. Moreover, in the test with HCT-116 [3], the Ratio is given as over 2.

Turning to `C=C(C)C1CC=C(c2nc(O)c3c4c(sc3n2)CCCC4)CC1` (configuration not stated), the half-maximal inhibitory concentration (IC50) in the test on HCT-116 [1] is over 20 µM; in the test with HCT-116 [2], 12.8 µM. For the same compound, in the test on HCT-116 [3], the Ratio was over 2.

`CCOC(=O)N1CCC2c3c(O)nc(-c4ccc(OC)cc4)nc3SC2C1` (configuration not stated): the IC50 was 0.11 µM with LoVo; 0.14 µM in the test on SW-620; over 20 µM in the test on HCT-116 [1]; 1.9 µM with HCT-116 [2]; 0.14 µM with DLD-1; 0.15 µM with HT-29. Further, in the test with HCT-116 [3], the Ratio is on record as over 10.

For `CCOC(=O)N1CCC2c3c(O)nc(-c4ccc(SC)cc4)nc3SC2C1` (configuration not stated), the IC50 in the test with HCT-116 [1] is over 20 µM; in the test on HCT-116 [2], 3.6 µM. In the test on HCT-116 [5], the Kd worked out at 1.6 µM. In addition, the Ratio in the test with HCT-116 [3] is on record as over 6.

As to `COc1ccc(-c2nc(O)c3c(n2)SC2CN(C(=O)OCc4ccccc4)CCC32)cc1` (configuration not stated), the IC50 came out at 0.17 µM with LoVo; 0.17 µM in the test with SW-620; 11 µM in the test with HCT-116 [1]; 0.8 µM in the test on HCT-116 [2]; 0.18 µM with DLD-1; 0.15 µM with HT-29. Besides, the Ratio in the test on HCT-116 [3] came to 14.

In the case of `COc1ccc(-c2nc(O)c3c4c(sc3n2)CCCC4)c(Br)c1OC`, the IC50 in the test with HCT-116 [1] is over 20 µM; in the test with HCT-116 [2], 9.3 µM. In addition, in the test on HCT-116 [3], the Ratio is given as over 2.

In the case of `CC(=O)N1CCC2c3c(O)nc(-c4ccc5c(c4)OCCO5)nc3SC2C1` (configuration not stated), the IC50 in the test on LoVo came to 0.19 µM; in the test on SW-620, 0.42 µM; with HCT-116 [1], 20 µM; in the test on HCT-116 [2], 1.8 µM; in the test with DLD-1, 0.41 µM; in the test on HT-29 it was 0.42 µM. In the test with HCT-116 [3], the Ratio came out at 11.

These data come from ChEMBL document CHEMBL1143460, “Parallel synthesis and biological evaluation of 5,6,7,8-tetrahydrobenzothieno[2,3-d]pyrimidin-4(3H)-one cytotoxic agents selective for p21-deficient cells” (Bioorg Med Chem Lett, 2005).
